Bioassay records deposited in PubChem BioAssay by The Scripps Research Institute Molecular Screening Center.
Sampled rows, rich in hits. Any-hit rate of the full collection: about 1.8%.
M5 antag = human M5 muscarinic receptor antagonists, primary screen, CHO cells, Fluo-8 calcium fluorescence | CHO-hM5 cells, ACh EC80 | inhibition, % at 3 µM | 360,000 compounds, 0.59% hits;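 active = inhibition above a per-plate cutoff, the mean of that plate's test compounds plus 3 SD, cut at about 27% in these data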;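 note: 0% = acetylcholine EC80 with DMSO and 100% = DMSO without agonist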
M4 ag = human M4 muscarinic receptor agonists, primary screen, CHO-K1 cells, Fluo-8 calcium fluorescence. Muscarinic acetylcholine receptor M4 (Homo sapiens), P08173. CHO-K1 hM4/Gqi5; vehicle 0%, full acetylcholine response 100%. activation, % at 3 µM. 360,000 compounds, 0.14% hits;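 active = activation above the run mean over all test wells plus 3 SD, cut at about 32% in these data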;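 note: peak over basal fluorescence ratio per well then scaled between controls; 0% = DMSO wells and 100% = acetylcholine at EC100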
Target sequence (P08173 whole entry, looked up): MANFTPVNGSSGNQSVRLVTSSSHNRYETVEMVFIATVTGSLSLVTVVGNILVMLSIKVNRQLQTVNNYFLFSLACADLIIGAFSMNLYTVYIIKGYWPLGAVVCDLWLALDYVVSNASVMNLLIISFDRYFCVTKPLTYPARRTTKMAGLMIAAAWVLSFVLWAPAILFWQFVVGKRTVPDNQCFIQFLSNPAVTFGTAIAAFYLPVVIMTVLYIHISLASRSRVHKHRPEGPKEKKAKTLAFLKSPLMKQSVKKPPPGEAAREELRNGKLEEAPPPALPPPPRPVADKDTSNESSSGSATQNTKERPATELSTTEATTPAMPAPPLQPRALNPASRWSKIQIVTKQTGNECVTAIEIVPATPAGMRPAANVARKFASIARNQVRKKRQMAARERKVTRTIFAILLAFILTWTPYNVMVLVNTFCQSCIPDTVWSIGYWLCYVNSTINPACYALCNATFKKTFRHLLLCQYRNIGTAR
CHRM5 PAM = human M5 muscarinic receptor positive allosteric modulators, primary screen, CHO-K1 cells, Fluo-8 calcium fluorescence; activation, % at 3 µM; 360,000 compounds, 0.3% hits; Muscarinic acetylcholine receptor M5 (Homo sapiens), P08912; CHO-K1 hM5, ACh EC20 PAM; 0% = ACh EC20, 100% = ACh EC100;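 active = activation above the run cutoff, the mean activation of all test compounds plus 3 SD, cut at about 18% in these data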
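Assay system – human M5 receptor in CHO-K1 cells · Read-out – % activation, ACh-normalized · Technique – Fluo-8 calcium fluorescence · Dosing – single-point, 3 µM nominal · Incubation – Fluo-8 loading 80 min at 37 °C plus 30 min room temperature · Repeats – singlicate, one well per test compound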
M4 PAM = human M4 muscarinic receptor positive allosteric modulators, primary screen, CHO-K1 cells, Fluo-8 calcium fluorescence; CHO-K1 hM4/Gqi5, ACh EC20; 0% = ACh EC20, 100% = maximal ACh; activation, % at 3 µM; 360,000 compounds, 0.4% hits;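 active = activation above its plate's cutoff, the mean activation of sample wells plus 3 SD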
M4 antag = human M4 muscarinic receptor antagonists, primary screen, CHO cells, Fluo-8 calcium fluorescence; Muscarinic acetylcholine receptor M4 (Homo sapiens), P08173; 360,000 compounds, 0.73% hits; inhibition, % at 3 µM; CHO-hM4 cells, ACh EC80; AID 624125, 2012;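 active = inhibition above its plate's cutoff, the mean inhibition of sample wells plus 3 SD, cut at about 27% in these data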;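 note: 0% = acetylcholine EC80 with DMSO and 100% = DMSO without agonist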
CHRM5 agonist = human M5 muscarinic receptor agonists, primary screen, CHO-K1 cells, Fluo-8 calcium fluorescence. CHO-K1 hM5 cells; 0% DMSO wells, 100% maximal acetylcholine response. activation, % at 3 µM. 360,000 compounds, 0.19% hits. AID 624037, 2012;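 active = activation above the run's mean over test compounds plus 3 SD, cut at about 23% in these data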;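 note: signal is peak over basal fluorescence ratio across the kinetic read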
Starred values were filed as active, the others as inactive.

For COc1ccc(C(=O)O)cc1S(=O)(=O)NCc1ccncc1 the results were M5 antag 11.0, M4 ag 0.1, CHRM5 PAM 3.9, M4 PAM 3.0, M4 antag 1.3 and CHRM5 agonist 1.0.
`CNS(=O)(=O)c1cn(CC(=O)NCc2ccc(N(C)C)cc2)cc1S(=O)(=O)NC` gave M5 antag 1.9, M4 ag -0.1, CHRM5 PAM 6.0, M4 PAM 5.6, M4 antag -8.3 and CHRM5 agonist -3.7.
Screening CC(C)[C@H](NC(=O)C1CC(=O)N(c2ccc3c(c2)OCCO3)C1)C(=O)NC1CCCC1 (some centres not stated) returned M5 antag -2.2, M4 ag -0.1, CHRM5 PAM -1.4, M4 PAM 3.1, M4 antag -2.9 and CHRM5 agonist -3.2.
Screening S=C(c1ccccc1)N1CCCc2ccccc21 returned M5 antag -10.4, M4 ag -3.2, CHRM5 PAM 6.5, M4 PAM 37.7*, M4 antag -12.4 and CHRM5 agonist -4.9.
O=C(CCC1CCN(C(=O)c2cc(C(F)(F)F)ccc2Cl)CC1)NC1CC1 was read as M5 antag 20.1, M4 ag 0.2, CHRM5 PAM -0.1, M4 PAM 2.2, M4 antag -1.5 and CHRM5 agonist -2.9.
Screening O=C(NN=Cc1c(O)ccc2ccccc12)c1ccc2c(c1)OCO2 returned M5 antag -3.5, M4 ag 2.5, CHRM5 PAM 10.2, M4 PAM 23.0*, M4 antag -7.9 and CHRM5 agonist 4.5.
O=C(CCCc1c[nH]c2ccccc12)NCCc1c[nH]c2ccccc12 was read as M5 antag 4.2, M4 ag 8.2, CHRM5 PAM 0.7, M4 PAM -1.9, M4 antag 5.7 and CHRM5 agonist 1.7.
`O=C(c1cccc(S(=O)(=O)N2CCOCC2)c1)N1CCC(Cc2ccccc2)CC1` gave M5 antag 1.4, M4 ag 5.1, CHRM5 PAM -1.6, M4 PAM 4.6, M4 antag -18.5 and CHRM5 agonist 0.9.
For N#CC(C#N)=C1C=C2C=C(N3CCOCC3)CCC2CC1 (configuration not stated) the results were M5 antag 23.5, M4 ag 51.6*, CHRM5 PAM -15.8, M4 PAM -24.5, M4 antag 29.0* and CHRM5 agonist 36.8*.
CC(C)CN(C(=O)COC(=O)CCCc1c[nH]c2ccccc12)c1c(N)n(Cc2ccccc2)c(=O)[nH]c1=O was read as M5 antag 28.9*, M4 ag 0.6, CHRM5 PAM -6.1, M4 PAM -2.2, M4 antag 6.5 and CHRM5 agonist -2.0.
CCCC/C(O)=C1\C(=O)CC(C)(C)CC1=Nc1ccc(OC)cc1 was read as M5 antag -1.9, M4 ag -3.0, CHRM5 PAM -1.1, M4 PAM -16.8, M4 antag 30.5* and CHRM5 agonist -0.9.
For CC1(C)C(=O)OC(c2ccccc2)C(C)(C)C1=O (configuration not stated) the results were M5 antag 31.5*, M4 ag 13.3, CHRM5 PAM -15.6, M4 PAM -20.1, M4 antag 4.9 and CHRM5 agonist -1.1.
COc1cccc(Nc2nc(C(N)Cc3ccc(Cl)cc3)cs2)n1 (configuration not stated) was read as M5 antag 13.4, M4 ag 47.5*, CHRM5 PAM 0.6, M4 PAM 1.3, M4 antag 25.9 and CHRM5 agonist 49.3*.
O=C(C1=C(O)C(=O)N(CCOCCO)C1c1cccc([N+](=O)[O-])c1)c1cccs1 (configuration not stated) was read as M5 antag -11.6, M4 ag 0.5, CHRM5 PAM 21.8*, M4 PAM 2.6, M4 antag -20.0 and CHRM5 agonist 5.4.
Screening CN(C)CCC=C1c2ccccc2CCc2ccccc21 returned M5 antag 98.8*, M4 ag 3.0, CHRM5 PAM -19.3, M4 PAM -16.9, M4 antag 95.3* and CHRM5 agonist -0.5.
`Cc1cc(C)[n+](C)n1CC(O)Cn1c2ccccc2c2ccccc21` (configuration not stated) gave M5 antag -2.7, M4 ag -0.5, CHRM5 PAM 2.2, M4 PAM -8.6, M4 antag -6.0 and CHRM5 agonist -10.3.
Screening CN(C)c1ccc(CN2CCC(C(=O)NC(c3ccc(Cl)cc3)c3cnccn3)CC2)cc1 (configuration not stated) returned M5 antag 1.5, M4 ag 1.1, CHRM5 PAM -6.3, M4 PAM -2.6, M4 antag -8.7 and CHRM5 agonist -2.5.
Screening Cc1cc(C)c(OCC(=O)Nc2ccccc2N2CCCCC2)c(C)c1 returned M5 antag 5.4, M4 ag 4.7, CHRM5 PAM -1.6, M4 PAM 5.7, M4 antag -21.6 and CHRM5 agonist 0.7.
For COc1cc(/C=C/C(=O)OC(C)C(=O)Nc2c(C)n(C)n(-c3ccccc3)c2=O)ccc1O (configuration not stated) the results were M5 antag 6.4, M4 ag 0.0, CHRM5 PAM -1.9, M4 PAM -0.6, M4 antag 1.3 and CHRM5 agonist 3.8.
C/C(NCCc1ccccc1)=C1/CCOC1=O was read as M5 antag 5.0, M4 ag -0.1, CHRM5 PAM -3.5, M4 PAM 0.1, M4 antag -6.3 and CHRM5 agonist 0.1.
Screening CC(=O)NCCNc1nc(NCc2cccs2)nc2ccsc12 returned M5 antag -0.4, M4 ag 5.1, CHRM5 PAM -4.1, M4 PAM -6.9, M4 antag 1.1 and CHRM5 agonist 2.3.
Screening COc1ccc(NC(=O)C(C)Oc2ccc(/C(C)=N\O)cc2)cc1 (configuration not stated) returned M5 antag -2.4, M4 ag 8.9, CHRM5 PAM -17.6, M4 PAM -1.0, M4 antag -12.8 and CHRM5 agonist 27.2*.
`CCOC(=O)c1cnc2c(C)cccc2c1Nc1cccc(C(=O)O)c1` gave M5 antag 8.4, M4 ag 1.6, CHRM5 PAM -3.6, M4 PAM 14.0, M4 antag 29.8* and CHRM5 agonist -4.5.
